Measurements published in ChEMBL document CHEMBL1140577, “Anticancer and anti-inflammatory activities of 1,8-naphthyridine-3-carboxamide derivatives” (Bioorg Med Chem Lett, 2007).
Active and inactive are the calls of the source. The calls are words filed in the database; no cut-off is given here.

Tested on: Dendritic cell
Assay: Myeloprotective activity assessed as stimulation of MIP1 secretion in mouse dendritic cells after 24 hrs by ELISA relative to basal level
Format: functional, cell-based
Conditions: not given
Procedure, shortened: (§1)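 Murine bone-marrow-derived dendritic cells, not LPS-stimulated, incubated with compounds at 0.1 and 1 µg/ml for 24 h. MIP-1α, CCL22 and TNF-α in culture supernatants measured by ELISA. % change = (B−A)/A×100 against untreated DCs.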
With `C#CCn1cc(C(=O)NCCCOC(=O)CNC(=O)OC(C)(C)C)c(=O)c2ccc(Cl)nc21` the Activity was “Active”.
In the case of `C#CCn1cc(C(=O)NCCCOC(=O)[C@H]2CCCN2C(=O)OC(C)(C)C)c(=O)c2ccc(Cl)nc21`, the Activity is reported as “Active”.
With `C#CCn1cc(C(=O)NCCCOC(=O)[C@H](C)NC(=O)OC(C)(C)C)c(=O)c2ccc(Cl)nc21` the Activity was “Active”.

Tested on: DU-145
Assay: Cytotoxicity against human DU145 cells after 72 hrs by MTT assay
Format: functional, cell-based
Conditions: DU-145, 72 h
Procedure, shortened: (§2)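 5000–10,000 cells seeded per well and exposed for 72 h in a CO₂ incubator to five concentrations, the highest 10 µM (top soluble). MTT (125 µg) added for 3 h, then lysed with 10% SDS–0.01 N HCl for 1 h. Absorbance read at 540 nm. % cytotoxicity = (1 − (treated−blank)/control)×100.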
With `C#CCn1cc(C(=O)NCCCOC(=O)CNC(=O)OC(C)(C)C)c(=O)c2cccnc21` the IC50 was greater than 10 µM.
In the case of `C#CCn1cc(C(=O)NCCCOC(=O)[C@H]2CCCN2C(=O)OC(C)(C)C)c(=O)c2ccc(C)nc21`, the IC50 is reported as greater than 10 µM.
For `C#CCn1cc(C(=O)NCCCOC(=O)[C@H]2CCCN2C(=O)OC(C)(C)C)c(=O)c2ccc(Cl)nc21`, the IC50 was greater than 10 µM.
With `C#CCn1cc(C(=O)NCCCOC(=O)[C@H](C)NC(=O)OC(C)(C)C)c(=O)c2ccc(Cl)nc21` the IC50 was greater than 10 µM.

Tested on: Dendritic cell
Assay: Myeloprotective activity assessed as inhibition of TNFalpha secretion in mouse dendritic cells after 24 hrs by ELISA relative to basal level
Format: functional, cell-based
Conditions: not given
Procedure, shortened: as §1
With `C#CCn1cc(C(=O)NCCCOC(=O)CNC(=O)OC(C)(C)C)c(=O)c2ccc(Cl)nc21` the Activity was “Active”.
With `C#CCn1cc(C(=O)NCCCOC(=O)[C@H]2CCCN2C(=O)OC(C)(C)C)c(=O)c2ccc(Cl)nc21` the Activity was “Active”.
In the case of `C#CCn1cc(C(=O)NCCCOC(=O)[C@H](C)NC(=O)OC(C)(C)C)c(=O)c2ccc(Cl)nc21`, the Activity is reported as “Active”.

Tested on: Dendritic cell
Assay: Myeloprotective activity assessed as inhibition of CCL22 secretion in mouse dendritic cells after 24 hrs by ELISA
Format: functional, cell-based
Conditions: not given
Procedure, shortened: as §1
In the case of `C#CCn1cc(C(=O)NCCCOC(=O)CNC(=O)OC(C)(C)C)c(=O)c2ccc(Cl)nc21`, the Activity is reported as “Active”.
With `C#CCn1cc(C(=O)NCCCOC(=O)[C@H]2CCCN2C(=O)OC(C)(C)C)c(=O)c2ccc(Cl)nc21` the Activity was “Active”.
With `C#CCn1cc(C(=O)NCCCOC(=O)[C@H](C)NC(=O)OC(C)(C)C)c(=O)c2ccc(Cl)nc21` the Activity was “Active”.

Tested on: PA-1
Assay: Cytotoxicity against human PA1 cells after 72 hrs by MTT assay
Format: functional, cell-based
Conditions: PA-1, 72 h
Procedure, shortened: as §2
In the case of `C#CCn1cc(C(=O)NCCCOC(=O)CNC(=O)OC(C)(C)C)c(=O)c2cccnc21`, the IC50 is reported as 9 µM.
For `C#CCn1cc(C(=O)NCCCOC(=O)[C@H]2CCCN2C(=O)OC(C)(C)C)c(=O)c2ccc(C)nc21`, the IC50 was greater than 10 µM.
`C#CCn1cc(C(=O)NCCCOC(=O)[C@H]2CCCN2C(=O)OC(C)(C)C)c(=O)c2ccc(Cl)nc21` gave an IC50 greater than 10 µM.
For `C#CCn1cc(C(=O)NCCCOC(=O)[C@H](C)NC(=O)OC(C)(C)C)c(=O)c2ccc(Cl)nc21`, the IC50 was greater than 10 µM.

Tested on: SW-620
Assay: Cytotoxicity against human SW620 cells after 72 hrs by MTT assay
Format: functional, cell-based
Conditions: SW-620, 72 h
Procedure, shortened: as §2
With `C#CCn1cc(C(=O)NCCCOC(=O)CNC(=O)OC(C)(C)C)c(=O)c2cccnc21` the IC50 was greater than 10 µM.
`C#CCn1cc(C(=O)NCCCOC(=O)[C@H]2CCCN2C(=O)OC(C)(C)C)c(=O)c2ccc(C)nc21` gave an IC50 greater than 10 µM.
In the case of `C#CCn1cc(C(=O)NCCCOC(=O)[C@H]2CCCN2C(=O)OC(C)(C)C)c(=O)c2ccc(Cl)nc21`, the IC50 is reported as greater than 10 µM.
Work on `C#CCn1cc(C(=O)NCCCOC(=O)[C@H](C)NC(=O)OC(C)(C)C)c(=O)c2ccc(Cl)nc21` yielded an IC50 greater than 10 µM.

Tested on: HBL-100
Assay: Cytotoxicity against human HBL100 cells after 72 hrs by MTT assay
Format: functional, cell-based
Conditions: HBL-100, 72 h
Procedure, shortened: as §2
`C#CCn1cc(C(=O)NCCCOC(=O)CNC(=O)OC(C)(C)C)c(=O)c2cccnc21` showed an IC50 greater than 10 µM.
In the case of `C#CCn1cc(C(=O)NCCCOC(=O)[C@H]2CCCN2C(=O)OC(C)(C)C)c(=O)c2ccc(C)nc21`, the IC50 is reported as greater than 10 µM.
Work on `C#CCn1cc(C(=O)NCCCOC(=O)[C@H]2CCCN2C(=O)OC(C)(C)C)c(=O)c2ccc(Cl)nc21` yielded an IC50 of 3.7 µM.
With `C#CCn1cc(C(=O)NCCCOC(=O)[C@H](C)NC(=O)OC(C)(C)C)c(=O)c2ccc(Cl)nc21` the IC50 was 5.4 µM.

Tested on: K562
Assay: Cytotoxicity against human K562 cells after 72 hrs by MTT assay
Format: functional, cell-based
Conditions: K562, 72 h
Procedure, shortened: as §2
In the case of `C#CCn1cc(C(=O)NCCCOC(=O)CNC(=O)OC(C)(C)C)c(=O)c2cccnc21`, the IC50 is reported as greater than 10 µM.
In the case of `C#CCn1cc(C(=O)NCCCOC(=O)[C@H]2CCCN2C(=O)OC(C)(C)C)c(=O)c2ccc(C)nc21`, the IC50 is reported as greater than 10 µM.
Work on `C#CCn1cc(C(=O)NCCCOC(=O)[C@H]2CCCN2C(=O)OC(C)(C)C)c(=O)c2ccc(Cl)nc21` yielded an IC50 greater than 10 µM.
For `C#CCn1cc(C(=O)NCCCOC(=O)[C@H](C)NC(=O)OC(C)(C)C)c(=O)c2ccc(Cl)nc21`, the IC50 was greater than 10 µM.

Tested on: not listed separately
Assay: Antiinflammatory activity assessed as inhibition of TNFalpha secretion in LPS-induced C57BL/6 mouse dendritic cells at 1 ug/mL after 24 hrs by ELISA
Format: functional
Conditions: C57BL/6, Dendritic cell
Procedure, shortened: (§3)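 DCs grown from femoral bone marrow of 8–12-week-old C57BL/6 mice in RPMI-1640 with 10% FBS and rmGM-CSF (20 ng/ml), 37 °C, 5% CO₂. Immature DCs stimulated with LPS (100 ng/ml) and exposed to compounds (0.001–10 µg/ml range) for 24 h. Cytokine in supernatant quantified by ELISA. % change = (B−A)/A×100, where A is LPS-stimulated DCs without compound.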
With `C#CCn1cc(C(=O)NCCCOC(=O)CNC(=O)OC(C)(C)C)c(=O)c2ccc(Cl)nc21` the inhibition at 1 µg/mL was greater than 50%.
With `C#CCn1cc(C(=O)NCCCOC(=O)[C@H]2CCCN2C(=O)OC(C)(C)C)c(=O)c2ccc(Cl)nc21` the inhibition at 1 µg/mL was greater than 50%.

Tested on: not listed separately
Assay: Cytotoxicity against human MIA PaCa cells after 72 hrs by MTT assay
Format: functional, cell-based
Conditions: not given
Procedure, shortened: as §2
In the case of `C#CCn1cc(C(=O)NCCCOC(=O)CNC(=O)OC(C)(C)C)c(=O)c2cccnc21`, the IC50 is reported as greater than 10 µM.
For `C#CCn1cc(C(=O)NCCCOC(=O)[C@H]2CCCN2C(=O)OC(C)(C)C)c(=O)c2ccc(C)nc21`, the IC50 was greater than 10 µM.
`C#CCn1cc(C(=O)NCCCOC(=O)[C@H]2CCCN2C(=O)OC(C)(C)C)c(=O)c2ccc(Cl)nc21` showed an IC50 of 7.6 µM.
For `C#CCn1cc(C(=O)NCCCOC(=O)[C@H](C)NC(=O)OC(C)(C)C)c(=O)c2ccc(Cl)nc21`, the IC50 was greater than 10 µM.

Tested on: A549
Assay: Cytotoxicity against human A549 cells after 72 hrs by MTT assay
Format: functional, cell-based
Conditions: A549, 72 h
Procedure, shortened: as §2
With `C#CCn1cc(C(=O)NCCCOC(=O)CNC(=O)OC(C)(C)C)c(=O)c2cccnc21` the IC50 was greater than 10 µM.
In the case of `C#CCn1cc(C(=O)NCCCOC(=O)[C@H]2CCCN2C(=O)OC(C)(C)C)c(=O)c2ccc(C)nc21`, the IC50 is reported as greater than 10 µM.
In the case of `C#CCn1cc(C(=O)NCCCOC(=O)[C@H]2CCCN2C(=O)OC(C)(C)C)c(=O)c2ccc(Cl)nc21`, the IC50 is reported as greater than 10 µM.
In the case of `C#CCn1cc(C(=O)NCCCOC(=O)[C@H](C)NC(=O)OC(C)(C)C)c(=O)c2ccc(Cl)nc21`, the IC50 is reported as greater than 10 µM.

Tested on: Dendritic cell
Assay: Antiinflammatory activity assessed as inhibition of IP-10 secretion in LPS-induced C57BL/6 mouse dendritic cells after 24 hrs by ELISA
Format: functional, cell-based
Conditions: not given
Procedure, shortened: as §3
In the case of `C#CCn1cc(C(=O)NCCCOC(=O)CNC(=O)OC(C)(C)C)c(=O)c2ccc(Cl)nc21`, the Activity is reported as “Active”.
In the case of `C#CCn1cc(C(=O)NCCCOC(=O)[C@H]2CCCN2C(=O)OC(C)(C)C)c(=O)c2ccc(Cl)nc21`, the Activity is reported as “Active”.

Tested on: NIH3T3 (Mus musculus)
Assay: Cytotoxicity against mouse NIH3T3 cells after 72 hrs by MTT assay
Conditions: NIH3T3, 72 h
`C#CCn1cc(C(=O)NCCCOC(=O)CNC(=O)OC(C)(C)C)c(=O)c2cccnc21` showed an IC50 greater than 10 µM.
Work on `C#CCn1cc(C(=O)NCCCOC(=O)[C@H]2CCCN2C(=O)OC(C)(C)C)c(=O)c2ccc(C)nc21` yielded an IC50 greater than 10 µM.
Molecule `C#CCn1cc(C(=O)NCCCOC(=O)[C@H]2CCCN2C(=O)OC(C)(C)C)c(=O)c2ccc(Cl)nc21` has an IC50 of 8.4 µM.
With `C#CCn1cc(C(=O)NCCCOC(=O)[C@H](C)NC(=O)OC(C)(C)C)c(=O)c2ccc(Cl)nc21` the IC50 was 9.2 µM.

Tested on: KB
Assay: Cytotoxicity against human KB cells after 72 hrs by MTT assay
Format: functional, cell-based
Conditions: not given
Procedure, shortened: as §2
In the case of `C#CCn1cc(C(=O)NCCCOC(=O)CNC(=O)OC(C)(C)C)c(=O)c2cccnc21`, the IC50 is reported as 7 µM.
`C#CCn1cc(C(=O)NCCCOC(=O)[C@H]2CCCN2C(=O)OC(C)(C)C)c(=O)c2ccc(C)nc21` showed an IC50 of 3.7 µM.
Work on `C#CCn1cc(C(=O)NCCCOC(=O)[C@H]2CCCN2C(=O)OC(C)(C)C)c(=O)c2ccc(Cl)nc21` yielded an IC50 greater than 10 µM.
`C#CCn1cc(C(=O)NCCCOC(=O)[C@H](C)NC(=O)OC(C)(C)C)c(=O)c2ccc(Cl)nc21` showed an IC50 greater than 10 µM.
